Screening results from PubChem BioAssay.
Hits are enriched below; roughly 3.5% of the tested compounds scored in any of these assays.
MrgX1 ag = human MrgX1 receptor agonism, primary screen | B-score at 10 µM | actives 0.44% (n = 310,000) | MrgX1-HEK293 cells, Fluo-4 calcium fluorescence, agonist mode; hits give high values | AID 588627 | Q96LB2;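 active = calcium response B-score plate-corrected fluorescence ratio at least 3 library SD, with starting fluorescence B-score inside 5 SD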
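Test system: HEK293 cells stably expressing human MrgX1 receptor; Input: fifteen thousand cells per well; Dosing: compound delivered in addition one of three; Schedule: overnight seeding, then 1 h dark dye loading; Technique: Fluo-4 NW calcium fluorescence; Measure: B-scored fluorescence response ratio; Controls: positive and negative controls per plate.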
RGS4 inh = inhibitors of human RGS4 | HEK293 M3R/RGS4 inducible, Fluo-4 calcium flux; hits give high values; triggered by carbachol at its EC20 | P49798 | actives 0.45% (n = 310,000) | B-score at 10 µM;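 active = B-score, a plate-corrected calcium signal, over three deviations above library mean, with baseline fluorescence within five deviations of library mean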;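 also: RGS4 expression induced by doxycycline in cells with stable M3 receptor; B-score is computed from the integrated fluorescence ratio over baseline after carbachol; higher B-score means a larger calcium signal and so more RGS4 inhibition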
Target sequence (P49798 whole entry, looked up): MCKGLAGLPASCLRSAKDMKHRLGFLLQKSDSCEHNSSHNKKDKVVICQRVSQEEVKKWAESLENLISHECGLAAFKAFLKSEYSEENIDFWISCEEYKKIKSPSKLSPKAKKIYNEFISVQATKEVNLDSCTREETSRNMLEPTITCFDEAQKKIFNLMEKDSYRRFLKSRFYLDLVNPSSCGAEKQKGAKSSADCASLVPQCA
RGS4 act = potentiators or activators of RGS4; HEK293 M3R/inducible RGS4, carbachol calcium flux Fluo4; hits give low values; B-score at 10 µM; actives 0.92% (n = 310,000); AID 463111;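 active = B-score of the integrated calcium signal more than 4 SD below the library mean, with starting fluorescence not abnormally high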;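 also: negative B-score means reduced calcium response which marks RGS4 activation or potentiation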
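System: HEK293 FlpIn-TREx cells, stable M3R, doxycycline-inducible RGS4. Timing: overnight RGS4 induction, 30 min dye load 37 °C, 20 min compound RT. Also added: carbachol, ECmax concentration. Measured by: Fluo4 fluorescence kinetic imaging of calcium. Evaluation: integrated calcium ratio converted to B score.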
MrgX1 antagonist = antagonists of human MrgX1 receptor; MRGX1-HEK293 calcium flux, Fluo-4, BAM8-22 antagonism; hits give low values; B-score at 10 µM; actives 1.3% (n = 310,000);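 active = calcium-response B-score plate-corrected more than 3 library SD below zero, starting fluorescence within 5 deviations, no agonist response on first addition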;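 also: peak minus trough fluorescence over baseline after final BAM8-22 challenge near maximal dose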
MrgX1 PAM = human MrgX1 positive allosteric modulation, primary screen | actives 0.63% (n = 310,000) | Q96LB2 | MrgX1-HEK293, Fluo-4 calcium flux, FDSS; hits give high values | B-score at 10 µM | AID 588675;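 active = plate-corrected calcium response at least 3 library SD above typical, normal starting fluorescence, not activating the receptor alone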;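 also: compound read alongside a low EC10 to EC30 dose of BAM8-22 agonist; peak minus trough fluorescence over baseline measured at the second addition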
RGS4 inh valid = validation of RGS4 inhibitors. shares compounds with RGS4 inh. HEK293 M3R/RGS4, carbachol calcium Fluo-4 fluorescence; carbachol added at its EC20; 0 = buffer wells, 100 = carbachol control. calcium response, % at 10 µM. actives 65% (n = 1,700);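 active = duplicate-averaged calcium response above the buffer-only control mean plus 5 SD of those controls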;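 also: integrated fluorescence ratio F max minus min over baseline F0; higher response in RGS4-induced cells means RGS4 inhibition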
M3R Ca ctr = counter-screen for RGS4 inhibitors: effect in non-induced cells; actives 20% (n = 1,900); shares compounds with RGS4 inh; activity (percent), % at 10 µM; HEK293 M3R non-induced, carbachol calcium Fluo-4; submaximal (EC20) carbachol stimulus; buffer wells 0%, carbachol control wells 100%; call rule not given here;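 also: RGS4 induction absent so cells express M3R without RGS4; higher means more calcium signal and flags a non-specific hit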
M3R basal Ca ctr = second counter-screen for RGS4 inhibitors: non-induced cells without carbachol; shares compounds with RGS4 inh; HEK293 M3R/RGS4 non-induced, Fluo-4 calcium, no carbachol; normalised: buffer wells 0%, carbachol wells 100%; calcium response (agonist-mode artifact), % at 10 µM; actives 22% (n = 1,900); AID 493001;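 active = duplicate-averaged calcium rise in uninduced cells above buffer wells' mean plus 5 SD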
Starred values were filed as active, the others as inactive; i = inactive; . = no result shown.

SMILES	MrgX1 ag	RGS4 inh	RGS4 act	MrgX1 antagonist	MrgX1 PAM	RGS4 inh valid	M3R Ca ctr	M3R basal Ca ctr
O=C1NC(=O)N(Cc2ccco2)C(=O)/C1=C/C=C/c1ccco1	36*	5.4*	i	i	i	i	i	i
COc1ccccc1N1CCN(Cc2cnc(-c3ccccc3)[nH]2)CC1	i	i	i	i	i	.	.	.
Cc1ccc(N2C(=O)NC(=O)/C(=C/c3cnn(-c4ccc(C)cc4)c3)C2=O)cc1	i	4.8*	i	i	i	10%*	i	i
N#Cc1c(N2CCNCC2)nc(-c2ccco2)c2c1CCCC2	i	5.5*	i	i	i	i	i	i
O=c1c2ccccc2nc(-c2cccs2)n1-c1ccccc1	i	i	i	i	i	.	.	.
Cc1ccc2c(c1)N(C(C)C(=O)N1CCC3(CC1)OCCO3)C(=O)CO2 (stereo unspecified)	i	i	i	i	i	.	.	.
O=c1c2ccccc2nc(-c2ccc(-c3ccccc3)cc2)n1-c1ccncc1	i	i	i	i	i	.	.	.
COc1cccc(N2C(=O)NC(=O)/C(=C/c3ccc([N+](=O)[O-])s3)C2=O)c1	i	10*	i	i	i	20%*	35%*	i
O=C(Nc1ccccc1)N1CC2CC(C1)c1cccc(=O)n1C2 (stereo unspecified)	i	i	i	i	i	.	.	.
CCOc1ccccc1C1SCC(=O)Nc2c1c(=O)[nH]n2C(CC)CC (stereo unspecified)	i	i	i	i	i	.	.	.
Cc1ccccc1NP(=O)(Oc1ccccc1F)Oc1ccccc1F	i	i	-7.5*	i	i	i	i	i
O=C(N/N=C/c1c(O)n(CCc2ccc(F)cc2)c(=O)[nH]c1=O)c1ccccc1	i	i	i	i	i	.	.	.
CN1C(=O)C(=Cc2ccc(Sc3ccccc3)o2)C(=O)N(C)C1=S	i	i	i	i	i	i	i	8.5%*
O=[N+]([O-])c1cnc[nH]1	i	i	i	i	i	.	.	.
COc1cc(OC)c([C@H]2C=C(C)[C@H]3C[C@@H]2C3(C)C)c(OC)c1	i	i	i	i	i	.	.	.
Cn1cccc1/C=C1\C(=O)NC(=O)N(Cc2ccco2)C1=O	.	i	i	.	.	.	.	.
CSc1ccc(CN2CCN(Cc3ccccc3Cl)CC2)cc1	i	i	i	i	i	.	.	.
CCC1(CCc2ccncc2)C(=O)NC(=O)NC1=O	i	i	i	i	i	.	.	.
Cc1ccc(-c2cc(-c3ccc(C)cc3)[n+](C)o2)cc1	i	i	i	i	i	.	.	.
COc1ccc(Cn2c(O)c(/C=N/NC(=O)c3ccccc3)c(=O)[nH]c2=O)cc1	i	i	i	i	i	.	i	9.5%*
CN1C(=O)C(=Cc2ccc(Sc3ccccc3)o2)C(=O)N(C)C1=O	i	27*	i	i	i	23%*	i	210%*
CN1C(=O)NC(=O)/C(=C\C=C\c2ccccc2[N+](=O)[O-])C1=O	i	6.6*	i	i	i	16%*	i	10%*
